How the values were obtained:
A549 [1] = test: Cytotoxicity against human A549 cells assessed as cell viability at 1 uM by SRB assay; type: functional; conditions: read-out: Activity
Outline: (§1)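 Modified sulforhodamine B (SRB) protein-stain assay. Each human cancer line was exposed to 1, 10 and 100 µM of each isolated root constituent. The read-out is relative cell viability (%), reported as mean ± error.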

A549 [2] = test: Cytotoxicity against human A549 cells assessed as cell viability at 10 uM by SRB assay; type: functional; conditions: read-out: Activity; outline: as §1
A549 [3] = test: Cytotoxicity against human A549 cells assessed as cell viability at 100 uM by SRB assay; type: functional; conditions: read-out: Activity; outline: as §1
HeLa [4] = test: Cytotoxicity against human HeLa cells assessed as cell viability at 1 uM by SRB assay; type: functional; conditions: read-out: Activity; outline: as §1
HeLa [5] = test: Cytotoxicity against human HeLa cells assessed as cell viability at 10 uM by SRB assay; type: functional; conditions: read-out: Activity; outline: as §1
HeLa [6] = test: Cytotoxicity against human HeLa cells assessed as cell viability at 100 uM by SRB assay; type: functional; conditions: read-out: Activity; outline: as §1
HeLa [7] = test: Cytotoxicity against human HeLa cells by SRB assay; type: functional, cell-based

| SMILES | viability at 1 µM (A549 [1]) [%] | viability at 10 µM (A549 [2]) [%] | viability at 100 µM (A549 [3]) [%] | viability at 1 µM (HeLa [4]) [%] | viability at 10 µM (HeLa [5]) [%] | viability at 100 µM (HeLa [6]) [%] | IC50 (HeLa [7]) [µM] |
| --- | --- | --- | --- | --- | --- | --- | --- |
| CC1=CC(=O)[C@@H](O)[C@]2(C)[C@H]3[C@@H](O)[C@H](O)[C@H](C)[C@]4(O)[C@@H](O)C(=O)O[C@H](C[C@@H]12)[C@]34C | 99.5 | 86.4 | 43.3 | 101 | 71.6 | 21 | 48.2 |
| COc1cccc2c1C(=O)c1c(O)c3c(c(O)c1C2=O)C[C@@](O)(C(=O)CO)C[C@@H]3O[C@H]1C[C@H](N)[C@@H](O)[C@H](C)O1 [EPIRUBICIN] |  | 0.61 |  |  | 24.3 |  |  |
| CC1=CC(=O)[C@@H](O)[C@]2(C)[C@H]3[C@@H](O)[C@H](O)[C@H](C)[C@]4(O)[C@@H](O)C(=O)O[C@H](C[C@@]12O)[C@]34C | 99.8 | 101 | 99.3 | 101 | 103 | 100 |  |
| C[C@H]1[C@H]2OC(=O)[C@@H]1[C@]1(C)C(=O)C=C3[C@@](C)(O)C[C@H](O)[C@@H](O)[C@]3(C)C1[C@H]2O (some centres not stated) | 96.6 | 102 | 101 | 101 | 102 | 102 |  |
| C=C1[C@@H](O)[C@@]2(O)OC[C@]34[C@H]2[C@@]2(C)[C@H](O)C(=O)C=C(C)[C@@H]2C[C@H]3OC(=O)[C@H](O)[C@@]14O [EURYCOMANONE] | 96.8 | 101 | 87.2 | 101 | 97.5 | 47 |  |
| C=C1C(=O)C(O)=C2[C@@](C)([C@@H]3OC(=O)C=C3C)C[C@H]3OC(=O)[C@H](O)[C@]1(O)[C@@]23CO | 100 | 102 | 100 | 102 | 104 | 101 |  |
| CC1=CC(=O)[C@@H](O)[C@]2(C)[C@H]3[C@]4(O)OC[C@@]35[C@@H](C[C@@H]12)OC(=O)[C@H](O)[C@@]5(O)[C@]1(CO1)[C@H]4O | 96.2 | 102 | 99.1 | 101 | 101 | 61.7 |  |
| CC1=C2C[C@H]3OC(=O)[C@H](O)[C@@]4(O)[C@@H](C)[C@]5(O)C(=O)OC[C@]34C5[C@@]2(C)[C@H](O)[C@@H](O)C1 (some centres not stated) | 103 | 103 | 103 | 106 | 105 | 103 |  |
| CC1=CC(=O)O[C@H]1[C@@]1(C)C[C@H]2OC(=O)[C@H](O)[C@@]3(O)[C@@H](C)C(=O)C(O)=C1[C@@]23CO | 102 | 104 | 103 | 102 | 103 | 106 |  |
| CC1=CC(=O)O[C@H]1[C@@]1(C)C[C@H]2OC(=O)[C@H](O)[C@@]3(O)[C@H](C)C(=O)C(O)=C1[C@@]23CO | 101 | 104 | 104 | 102 | 104 | 106 |  |
| CC1=CC(=O)[C@@H](O)[C@]2(C)[C@H]3[C@]4(O)OC[C@@]35[C@@H](C[C@@H]12)OC(=O)[C@H](O)[C@@]5(O)[C@H](C)[C@H]4O [PASAKBUMIN C] | 99.2 | 101 | 99.8 | 99.8 | 102 | 101 |  |
| CC1=CC(=O)O[C@H]1[C@@]1(C)C[C@H]2OC(=O)[C@H](O)[C@@]3(O)[C@@H](C)[C@@H](O)[C@H](O)[C@H]1[C@@]23C | 102 | 102 | 100 | 104 | 104 | 103 |  |
| CC1=CC(=O)[C@@H](O)[C@@]2(C)[C@H]1CC(=O)[C@@]1(C)[C@H]3C(=O)O[C@H]([C@@H]3C)[C@H](O)[C@@H]12 [EURYCOMALACTONE] | 101 | 71.5 | 41.5 | 105 | 77.7 | 44.5 |  |
| C=C1C[C@H](O)[C@@H](O)[C@]2(C)[C@H]3[C@@H](O)[C@H](O)[C@H](C)[C@@H]4C(=O)O[C@H]([C@H](O)[C@@H]12)[C@]34C | 96.8 | 101 | 101 | 99.7 | 101 | 98.7 |  |
| CC1=CC(=O)[C@@H](O)[C@@]2(C)[C@H]1[C@@H](O)[C@H]1OC(=O)C3[C@@H](C)[C@H](O)[C@H](O)[C@H]2[C@]31C (some centres not stated) [LONGILACTONE] | 99.7 | 99.8 | 66.1 | 101 | 102 | 66.9 |  |

From ChEMBL document CHEMBL3351576, “Five new quassinoids and cytotoxic constituents from the roots of Eurycoma longifolia” (Bioorg Med Chem Lett, 2014)
